ChEMBL document CHEMBL1131291, “Rational design, synthesis, and X-ray structure of selective noncovalent thrombin inhibitors” (J Med Chem, 1998)

Experiments:
Serine protease 1 [1] = target: T1, Serine protease 1 (Bos taurus, UniProt P00760); experiment: In vitro inhibition was measured against […] bovine pancreatic trypsin.
T1 sequence (P00760 whole entry): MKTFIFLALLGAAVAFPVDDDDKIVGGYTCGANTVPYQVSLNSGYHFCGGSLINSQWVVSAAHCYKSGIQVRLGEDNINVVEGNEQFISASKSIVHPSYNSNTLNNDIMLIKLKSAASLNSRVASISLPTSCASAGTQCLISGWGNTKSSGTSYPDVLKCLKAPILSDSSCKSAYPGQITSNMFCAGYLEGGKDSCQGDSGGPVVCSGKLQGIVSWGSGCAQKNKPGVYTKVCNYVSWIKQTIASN
How it was run: (§1)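 Trypsin at 260 pM final was run with Pefachrome TRY substrate in 100 mM sodium phosphate pH 7.4, 100 mM NaCl and 0.1% BSA, at 25 °C. Inhibitor was pre-mixed with substrate and the reaction started with enzyme. Absorbance at 405 nm (p-nitroaniline) was read over 30 min. Ki was fitted to the Dixon equation by weighted linear regression; triplicate, mean ± SD.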

Prothrombin = Prothrombin (Homo sapiens, UniProt P00734); experiment: In vitro inhibition was measured against Human Thrombin.
Coagulation factor X [2] = target: T2, Coagulation factor X (Homo sapiens, UniProt P00742); experiment: In vitro inhibition was measured against Human Coagulation factor X; […]
How it was run: (§2)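 Factor Xa was used at 30 pM final, with Pefachrome Xa substrate, in phosphate buffer pH 7.4 with 100 mM NaCl and 0.1% BSA, at 25 °C. The enzyme-initiated reaction was followed as the 405 nm increase for 30 min. Inhibitor was diluted from a cremophor/ethanol solution. Ki came from weighted Dixon-plot regression; triplicate determinations.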

Coagulation factor X [3] = target: T2, Coagulation factor X; experiment: In vitro inhibition was measured against Human Coagulation factor X; how it was run: as §2
Serine protease 1 [4] = target: T1, Serine protease 1; experiment: In vitro inhibition was measured against Bovine pancreatic trypsin.; how it was run: as §1

T2 sequence (P00742 41-179 limits assumed): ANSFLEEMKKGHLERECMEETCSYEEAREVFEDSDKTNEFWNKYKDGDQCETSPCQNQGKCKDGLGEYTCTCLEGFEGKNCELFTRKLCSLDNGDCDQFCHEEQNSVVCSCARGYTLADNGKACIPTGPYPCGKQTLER
T2 sequence (P00742 235-488 limits assumed): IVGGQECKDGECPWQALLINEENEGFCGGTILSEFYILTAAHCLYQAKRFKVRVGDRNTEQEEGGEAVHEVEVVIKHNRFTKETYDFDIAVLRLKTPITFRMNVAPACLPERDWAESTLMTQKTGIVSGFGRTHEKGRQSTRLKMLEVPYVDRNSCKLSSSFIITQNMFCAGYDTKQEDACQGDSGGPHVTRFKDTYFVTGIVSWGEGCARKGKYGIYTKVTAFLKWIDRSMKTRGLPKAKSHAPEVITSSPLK

Row | Structure (SMILES) | Ki (Serine protease 1 [1]) [µM] | Ki (Prothrombin) [µM] | Ki (Coagulation factor X [2]) | Ki (Coagulation factor X [3]) [µM] | Ki (Serine protease 1 [4]) [µM]
1 | N=C(N)NCCCNC(=O)[C@@H]1CS[C@H]2CC[C@H](NS(=O)(=O)c3cccc4ccccc34)C(=O)N21 | – | – | – | 17.8 | 19.6
2 | NC(N)=NCCCCNC(=O)[C@@H]1CS[C@H]2CC[C@@H](N)C(=O)N21.O=C(O)C(F)(F)F | 5.36 | 62.4 | Not Active | – | –
3 | NC(N)=NCCCNC(=O)[C@@H]1CS[C@H]2CC[C@H](N)C(=O)N21 | 13.3 | 5.1 | – | > 33.7 | –
4 | NC(N)=NCCCNC(=O)[C@@H]1CS[C@H]2CC[C@@H](N)C(=O)N21.O=C(O)C(F)(F)F | 25.1 | 10.3 | Not Active | – | –
5 | N=C(N)NCCCNC(=O)[C@@H]1CS[C@H]2CC[C@H](NS(=O)(=O)Cc3ccccc3)C(=O)N21 | 7.9 | 0.111 | – | > 33.7 | –

Further molecules by falling Ki (Serine protease 1 [1]), results first:

Row | Ki (Serine protease 1 [1]) [µM] | Ki (Prothrombin) [µM] | Ki (Coagulation factor X [2]) | Ki (Coagulation factor X [3]) [µM] | Ki (Serine protease 1 [4]) [µM] | Structure (SMILES)
6 | 5.1 | – | – | 26 | – | N=C(N)NCCCNC(=O)[C@@H]1CS[C@H]2CC[C@@H](NS(=O)(=O)Cc3ccccc3)C(=O)N21
7 | 3.58 | 19.5 | Not Active | – | – | NC(N)=NCCCCNC(=O)[C@@H]1CS[C@H]2CC[C@H](N)C(=O)N21.O=C(O)C(F)(F)F
8 | 3.4 | 0.751 | – | 6.78 | – | N=C(N)NCCCNC(=O)[C@@H]1CS[C@H]2CC[C@@H](NS(=O)(=O)c3cccc4ccccc34)C(=O)N21
